Assay results: ChEMBL document CHEMBL4261491, “Synthesis and synergistic antifungal effects of monoketone derivatives of curcumin against fluconazole-resistant Candida spp” (Medchemcomm, 2017)

How the values were obtained:
[1] = tested on: Candida albicans; assay: Antifungal activity against fluconazole-resistant Candida albicans clinical isolate 103 by broth microdilution method; format: functional
Summary of the method: (§1)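 Broth microdilution per CLSI/NCCLS M27-A2 against FLC-resistant clinical isolates. MIC80 read for each compound alone and with fluconazole at 8.0 μg ml–1. C. albicans ATCC 90028 served as quality control. Curcumin was the positive control.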

[2] = tested on: Pichia kudriavzevii; assay: Antifungal activity against fluconazole-resistant Candida krusei clinical isolate 2159 by broth microdilution method; format: functional; summary of the method: as §1
[3] = Cytotoxicity against HUVEC assessed as cell viability at 16 ug/ml after 24 hrs by MTT assay relative to control; format: cell-based; conditions: human, HUVEC cells; read-out: Activity
Summary of the method: (§2)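 HUVECs grown in DMEM with 10% FCS and 100 μg ml–1 streptomycin, 5% CO2, 37 °C. Cells exposed to compounds at 16 and 32 μg ml–1 for 24 h, then incubated with MTT solution (5 mg ml–1) for 3 h. Optical density read at 570 nm. Viability expressed as percentage relative to drug-free control.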

[4] = tested on: Candida albicans; assay: Antifungal activity against fluconazole-resistant Candida albicans clinical isolate 103 in presence of 8 ug/ml fluconazole by broth microdilution method; format: functional; conditions: for MIC80: Candida albicans, isolate 103; summary of the method: as §1
[5] = tested on: Candida tropicalis; assay: Antifungal activity against fluconazole-resistant Candida tropicalis clinical isolate 087 by broth microdilution method; format: functional; summary of the method: as §1
[6] = tested on: Pichia kudriavzevii; assay: Antifungal activity against fluconazole-resistant Candida krusei clinical isolate 2159 in presence of 8 ug/ml fluconazole by broth microdilution method; format: functional; conditions: for MIC80: Pichia kudriavzevii, isolate 2159; summary of the method: as §1
[7] = Cytotoxicity against HUVEC assessed as cell viability at 32 ug/ml after 24 hrs by MTT assay relative to control; format: cell-based; conditions: human, HUVEC cells; read-out: Activity; summary of the method: as §2
[8] = tested on: Candida tropicalis; assay: Antifungal activity against fluconazole-resistant Candida tropicalis clinical isolate 087 in presence of 8 ug/ml fluconazole by broth microdilution method; format: functional; conditions: for MIC80: Candida tropicalis, isolate 087; summary of the method: as §1

In the case of `O=C1/C(=C/c2ccco2)CC/C1=C\c1ccco1`, the MIC80 [1] is reported as greater than 64 µg/mL, the MIC80 [2] is reported as greater than 64 µg/mL and the viability at 24 h, 16 ug/ml [3] is reported as 86%. The “fractional inhibitory concentration index (FICI)” value [4] was greater than 1.06, the MIC80 [4] was greater than 64 µg/mL and the MIC80 [5] was greater than 64 µg/mL. For the same molecule, the “fractional inhibitory concentration index (FICI)” value [6] was greater than 1.06, the MIC80 [6] was greater than 64 µg/mL and the viability at 24 h, 32 ug/ml [7] was 69%. The “fractional inhibitory concentration index (FICI)” value [8] was 0.188 and the MIC80 [8] was 8 µg/mL.

For `CN(C)c1ccc(/C=C2\CC/C(=C\c3ccc(N(C)C)cc3)C2=O)cc1`, the MIC80 [1] was greater than 64 µg/mL, the MIC80 [2] was greater than 64 µg/mL and the “fractional inhibitory concentration index (FICI)” value [4] was greater than 1.06. The MIC80 [4] was greater than 64 µg/mL, the MIC80 [5] was greater than 64 µg/mL and the “fractional inhibitory concentration index (FICI)” value [6] was greater than 1.06. The MIC80 [6] was greater than 64 µg/mL, the “fractional inhibitory concentration index (FICI)” value [8] was 1.06 and the MIC80 [8] was 64 µg/mL.

With `COc1ccc(/C=C2\CC/C(=C\c3ccc(OC)cc3)C2=O)cc1` the MIC80 [1] was greater than 64 µg/mL, the MIC80 [2] was greater than 64 µg/mL and the “fractional inhibitory concentration index (FICI)” value [4] was greater than 1.06. The MIC80 [4] was greater than 64 µg/mL, the MIC80 [5] was greater than 64 µg/mL and the “fractional inhibitory concentration index (FICI)” value [6] was greater than 1.06. The MIC80 [6] was greater than 64 µg/mL, the “fractional inhibitory concentration index (FICI)” value [8] was 1.06 and the MIC80 [8] was 64 µg/mL.

For `COc1ccc(/C=C/C(=O)/C=C/c2ccc(OC)c(O)c2)cc1O`, the MIC80 [1] was greater than 64 µg/mL, the MIC80 [2] was greater than 64 µg/mL and the “fractional inhibitory concentration index (FICI)” value [4] was 0.563. For the same molecule, the MIC80 [4] was 32 µg/mL, the MIC80 [5] was greater than 64 µg/mL and the “fractional inhibitory concentration index (FICI)” value [6] was greater than 1.06. For the same molecule, the MIC80 [6] was greater than 64 µg/mL, the “fractional inhibitory concentration index (FICI)” value [8] was 0.188 and the MIC80 [8] was 8 µg/mL.

With `O=C(/C=C/c1ccc(Cl)cc1)/C=C/c1ccc(Cl)cc1` the MIC80 [1] was greater than 64 µg/mL, the MIC80 [2] was greater than 64 µg/mL and the “fractional inhibitory concentration index (FICI)” value [4] was greater than 1.06. For the same molecule, the MIC80 [4] was greater than 64 µg/mL, the MIC80 [5] was greater than 64 µg/mL and the “fractional inhibitory concentration index (FICI)” value [6] was greater than 1.06. For the same molecule, the MIC80 [6] was greater than 64 µg/mL, the “fractional inhibitory concentration index (FICI)” value [8] was 0.313 and the MIC80 [8] was 16 µg/mL.

With `CN(C)c1ccc(/C=C/C(=O)/C=C/c2ccc(N(C)C)cc2)cc1` the MIC80 [1] was greater than 64 µg/mL, the MIC80 [2] was greater than 64 µg/mL and the “fractional inhibitory concentration index (FICI)” value [4] was greater than 1.06. The MIC80 [4] was greater than 64 µg/mL, the MIC80 [5] was greater than 64 µg/mL and the “fractional inhibitory concentration index (FICI)” value [6] was greater than 1.06. The MIC80 [6] was greater than 64 µg/mL, the “fractional inhibitory concentration index (FICI)” value [8] was 0.563 and the MIC80 [8] was 32 µg/mL.

`O=C(/C=C/c1cccs1)/C=C/c1cccs1` showed an MIC80 [1] greater than 64 µg/mL, an MIC80 [2] greater than 64 µg/mL and a viability at 24 h, 16 ug/ml [3] of 84%. For the same molecule, the “fractional inhibitory concentration index (FICI)” value [4] was 0.188, the MIC80 [4] was 8 µg/mL and the MIC80 [5] was greater than 64 µg/mL. The “fractional inhibitory concentration index (FICI)” value [6] was greater than 1.06, the MIC80 [6] was greater than 64 µg/mL and the viability at 24 h, 32 ug/ml [7] was 49%. For the same molecule, the “fractional inhibitory concentration index (FICI)” value [8] was greater than 1.06 and the MIC80 [8] was greater than 64 µg/mL.

With `COc1ccc(/C=C/C(=O)/C=C/c2ccc(OC)cc2)cc1` the MIC80 [1] was greater than 64 µg/mL, the MIC80 [2] was greater than 64 µg/mL and the “fractional inhibitory concentration index (FICI)” value [4] was greater than 1.06. The MIC80 [4] was greater than 64 µg/mL, the MIC80 [5] was greater than 64 µg/mL and the “fractional inhibitory concentration index (FICI)” value [6] was greater than 1.06. For the same molecule, the MIC80 [6] was greater than 64 µg/mL, the “fractional inhibitory concentration index (FICI)” value [8] was greater than 1.06 and the MIC80 [8] was greater than 64 µg/mL.

For `O=C(/C=C/c1ccc(Br)cc1)/C=C/c1ccc(Br)cc1`, the MIC80 [1] was greater than 64 µg/mL, the MIC80 [2] was greater than 64 µg/mL and the “fractional inhibitory concentration index (FICI)” value [4] was greater than 1.06. The MIC80 [4] was greater than 64 µg/mL, the MIC80 [5] was greater than 64 µg/mL and the “fractional inhibitory concentration index (FICI)” value [6] was greater than 1.06. The MIC80 [6] was greater than 64 µg/mL, the “fractional inhibitory concentration index (FICI)” value [8] was 0.563 and the MIC80 [8] was 32 µg/mL.

Work on `O=C(/C=C/c1ccc(O)cc1)/C=C/c1ccc(O)cc1` yielded an MIC80 [1] greater than 64 µg/mL, an MIC80 [2] greater than 64 µg/mL and a viability at 24 h, 16 ug/ml [3] of 87%. For the same molecule, the “fractional inhibitory concentration index (FICI)” value [4] was greater than 1.06, the MIC80 [4] was greater than 64 µg/mL and the MIC80 [5] was greater than 64 µg/mL. For the same molecule, the “fractional inhibitory concentration index (FICI)” value [6] was greater than 1.06, the MIC80 [6] was greater than 64 µg/mL and the viability at 24 h, 32 ug/ml [7] was 75%. The “fractional inhibitory concentration index (FICI)” value [8] was 0.188 and the MIC80 [8] was 8 µg/mL.

In the case of `O=C(/C=C/c1ccc(Cl)c(Cl)c1)/C=C/c1ccc(Cl)c(Cl)c1`, the MIC80 [1] is reported as greater than 64 µg/mL, the MIC80 [2] is reported as greater than 64 µg/mL and the “fractional inhibitory concentration index (FICI)” value [4] is reported as greater than 1.06. The MIC80 [4] was greater than 64 µg/mL, the MIC80 [5] was greater than 64 µg/mL and the “fractional inhibitory concentration index (FICI)” value [6] was greater than 1.06. For the same molecule, the MIC80 [6] was greater than 64 µg/mL, the “fractional inhibitory concentration index (FICI)” value [8] was greater than 1.06 and the MIC80 [8] was greater than 64 µg/mL.

For `COc1ccc(/C=C2\CC/C(=C\c3ccc(OC)c(OC)c3)C2=O)cc1OC`, the MIC80 [1] was greater than 64 µg/mL, the MIC80 [2] was greater than 64 µg/mL and the “fractional inhibitory concentration index (FICI)” value [4] was greater than 1.06. For the same molecule, the MIC80 [4] was greater than 64 µg/mL, the MIC80 [5] was greater than 64 µg/mL and the “fractional inhibitory concentration index (FICI)” value [6] was greater than 1.06. For the same molecule, the MIC80 [6] was greater than 64 µg/mL, the “fractional inhibitory concentration index (FICI)” value [8] was 0.313 and the MIC80 [8] was 16 µg/mL.
